Data: ChEMBL document CHEMBL1140728, “Synthesis and biological activity of human neuropeptide S analogues modified in position 2” (J Med Chem, 2008)
Non-standard residues stand in square brackets, D forms with d. Residues, ends and D or L forms follow the SMILES beside them. Phe(4-NO2) = N[C@@H](Cc1ccc([N+](=O)[O-])cc1)C(=O)O; Dip = N[C@H](C(=O)O)C(c1ccccc1)c1ccccc1; Phe(4-F) = N[C@@H](Cc1ccc(F)cc1)C(=O)O; Phe(4-I) = N[C@@H](Cc1ccc(I)cc1)C(=O)O; Phe(4-Me) = Cc1ccc(C[C@H](N)C(=O)O)cc1; 2Nal = N[C@@H](Cc1ccc2ccccc2c1)C(=O)O; hPhe = N[C@@H](CCc1ccccc1)C(=O)O; Tic = O=C(O)[C@@H]1Cc2ccccc2CN1; β3hF = N[C@H](CC(=O)O)Cc1ccccc1; Phg = N[C@H](C(=O)O)c1ccccc1

Tests used:
Format in all cases: functional, cell-based
[1] = biological target: T1, Neuropeptide S receptor (Mus musculus) (UniProt Q8BZP8); test: Agonist activity at mouse recombinant NPS receptor expressed in HEK293 cells assessed as intracellular calcium mobilization at 10 umol
T1 sequence (whole entry): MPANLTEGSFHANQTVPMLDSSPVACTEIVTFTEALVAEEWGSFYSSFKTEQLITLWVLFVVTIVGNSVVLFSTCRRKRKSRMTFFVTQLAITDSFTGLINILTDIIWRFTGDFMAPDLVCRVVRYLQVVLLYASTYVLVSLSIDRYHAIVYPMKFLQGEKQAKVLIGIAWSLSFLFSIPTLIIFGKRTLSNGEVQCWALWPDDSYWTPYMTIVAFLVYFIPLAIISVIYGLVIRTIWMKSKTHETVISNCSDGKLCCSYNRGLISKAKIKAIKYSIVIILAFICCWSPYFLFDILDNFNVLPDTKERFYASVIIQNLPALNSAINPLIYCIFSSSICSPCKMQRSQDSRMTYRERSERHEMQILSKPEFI

[2] = biological target: T1, Neuropeptide S receptor (Mus musculus); test: Agonist activity at mouse recombinant NPS receptor expressed in HEK293 cells assessed as intracellular calcium mobilization relative to baseline
Method in brief: (§1)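 HEK293 cells stably expressing mouse NPSR, kept in DMEM with 10% FBS, 2 mM L-glutamine and hygromycin (100 mg/L), were seeded at 50 000 cells/well. Next day they were loaded with Fluo-4 AM (3 µmol), probenecid (2.5 mmol) and 0.01% pluronic acid for 30 min at 37 °C. Agonist dilutions in HBSS/HEPES with 0.02% BSA were added, and FlexStation II fluorescence was read at 22 °C.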

[3] = biological target: T2, Neuropeptide S receptor (Mus musculus, UniProt Q8BZP8); test: Agonist activity at mouse recombinant NPS receptor expressed in HEK293 cells assessed as intracellular calcium mobilization; method in brief: as §1
T2 sequence (Q8BZP8 whole entry): T1 sequence (whole entry)

| Activity [1] [%] | Emax [2] [%] | EC50 [3] [nM] | Compound |
| --- | --- | --- | --- |
| 130 | – | – | CSCC[C@H](NC(=O)CNC(=O)[C@@H](NC(=O)CNC(=O)[C@@H](NC(=O)CNC(=O)[C@H](CC(N)=O)NC(=O)[C@H](CCCNC(=N)N)NC(=O)[C@@H](NC(=O)[C@@H](N)CO)C(c1ccccc1)c1ccccc1)C(C)C)[C@@H](C)O)C(=O)N[C@@H](CCCCN)C(=O)N[C@@H](CCCCN)C(=O)N[C@H](C(=O)N[C@@H](CO)C(=O)N[C@@H](Cc1ccccc1)C(=O)N[C@@H](CCC(N)=O)C(=O)N[C@@H](CCCNC(=N)N)C(=O)N[C@@H](C)C(=O)N[C@@H](CCCCN)C(=O)N[C@@H](CO)C(=O)O)[C@@H](C)O (H-S[Dip]RNGVGTGMKKTSFQRAKS-OH) |
| – | 291 | 1.1 | CSCC[C@H](NC(=O)CNC(=O)[C@@H](NC(=O)CNC(=O)[C@@H](NC(=O)CNC(=O)[C@H](CC(N)=O)NC(=O)[C@H](CCCNC(=N)N)NC(=O)[C@H](Cc1ccc(F)cc1)NC(=O)[C@@H](N)CO)C(C)C)[C@@H](C)O)C(=O)N[C@@H](CCCCN)C(=O)N[C@@H](CCCCN)C(=O)N[C@H](C(=O)N[C@@H](CO)C(=O)N[C@@H](Cc1ccccc1)C(=O)N[C@@H](CCC(N)=O)C(=O)N[C@@H](CCCNC(=N)N)C(=O)N[C@@H](C)C(=O)N[C@@H](CCCCN)C(=O)N[C@@H](CO)C(=O)O)[C@@H](C)O (H-S[Phe(4-F)]RNGVGTGMKKTSFQRAKS-OH) |
| – | 243 | 1.78 | CSCC[C@H](NC(=O)CNC(=O)[C@@H](NC(=O)CNC(=O)[C@@H](NC(=O)CNC(=O)[C@H](CC(N)=O)NC(=O)[C@H](CCCNC(=N)N)NC(=O)[C@H](Cc1ccc(I)cc1)NC(=O)[C@@H](N)CO)C(C)C)[C@@H](C)O)C(=O)N[C@@H](CCCCN)C(=O)N[C@@H](CCCCN)C(=O)N[C@H](C(=O)N[C@@H](CO)C(=O)N[C@@H](Cc1ccccc1)C(=O)N[C@@H](CCC(N)=O)C(=O)N[C@@H](CCCNC(=N)N)C(=O)N[C@@H](C)C(=O)N[C@@H](CCCCN)C(=O)N[C@@H](CO)C(=O)O)[C@@H](C)O (H-S[Phe(4-I)]RNGVGTGMKKTSFQRAKS-OH) |
| – | 317 | 0.676 | CSCC[C@H](NC(=O)CNC(=O)[C@@H](NC(=O)CNC(=O)[C@@H](NC(=O)CNC(=O)[C@H](CC(N)=O)NC(=O)[C@H](CCCNC(=N)N)NC(=O)[C@H](Cc1ccc(C)cc1)NC(=O)[C@@H](N)CO)C(C)C)[C@@H](C)O)C(=O)N[C@@H](CCCCN)C(=O)N[C@@H](CCCCN)C(=O)N[C@H](C(=O)N[C@@H](CO)C(=O)N[C@@H](Cc1ccccc1)C(=O)N[C@@H](CCC(N)=O)C(=O)N[C@@H](CCCNC(=N)N)C(=O)N[C@@H](C)C(=O)N[C@@H](CCCCN)C(=O)N[C@@H](CO)C(=O)O)[C@@H](C)O (H-S[Phe(4-Me)]RNGVGTGMKKTSFQRAKS-OH) |
| – | 290 | 3.63 | CSCC[C@H](NC(=O)CNC(=O)[C@@H](NC(=O)CNC(=O)[C@@H](NC(=O)CNC(=O)[C@H](CC(N)=O)NC(=O)[C@H](CCCNC(=N)N)NC(=O)[C@H](Cc1ccc([N+](=O)[O-])cc1)NC(=O)[C@@H](N)CO)C(C)C)[C@@H](C)O)C(=O)N[C@@H](CCCCN)C(=O)N[C@@H](CCCCN)C(=O)N[C@H](C(=O)N[C@@H](CO)C(=O)N[C@@H](Cc1ccccc1)C(=O)N[C@@H](CCC(N)=O)C(=O)N[C@@H](CCCNC(=N)N)C(=O)N[C@@H](C)C(=O)N[C@@H](CCCCN)C(=O)N[C@@H](CO)C(=O)O)[C@@H](C)O (H-S[Phe(4-NO2)]RNGVGTGMKKTSFQRAKS-OH) |
| 141 | – | – | CSCC[C@H](NC(=O)CNC(=O)[C@@H](NC(=O)CNC(=O)[C@@H](NC(=O)CNC(=O)[C@H](CC(N)=O)NC(=O)[C@H](CCCNC(=N)N)NC(=O)[C@@H](NC(=O)[C@@H](N)CO)c1ccccc1)C(C)C)[C@@H](C)O)C(=O)N[C@@H](CCCCN)C(=O)N[C@@H](CCCCN)C(=O)N[C@H](C(=O)N[C@@H](CO)C(=O)N[C@@H](Cc1ccccc1)C(=O)N[C@@H](CCC(N)=O)C(=O)N[C@@H](CCCNC(=N)N)C(=O)N[C@@H](C)C(=O)N[C@@H](CCCCN)C(=O)N[C@@H](CO)C(=O)O)[C@@H](C)O (H-S[Phg]RNGVGTGMKKTSFQRAKS-OH) |
| – | 244 | 8.13 | CSCC[C@H](NC(=O)CNC(=O)[C@@H](NC(=O)CNC(=O)[C@@H](NC(=O)CNC(=O)[C@H](CC(N)=O)NC(=O)[C@H](CCCNC(=N)N)NC(=O)[C@@H]1Cc2ccccc2CN1C(=O)[C@@H](N)CO)C(C)C)[C@@H](C)O)C(=O)N[C@@H](CCCCN)C(=O)N[C@@H](CCCCN)C(=O)N[C@H](C(=O)N[C@@H](CO)C(=O)N[C@@H](Cc1ccccc1)C(=O)N[C@@H](CCC(N)=O)C(=O)N[C@@H](CCCNC(=N)N)C(=O)N[C@@H](C)C(=O)N[C@@H](CCCCN)C(=O)N[C@@H](CO)C(=O)O)[C@@H](C)O (H-S[Tic]RNGVGTGMKKTSFQRAKS-OH) |
| – | 216 | 4.17 | CSCC[C@H](NC(=O)CNC(=O)[C@@H](NC(=O)CNC(=O)[C@@H](NC(=O)CNC(=O)[C@H](CC(N)=O)NC(=O)[C@H](CCCNC(=N)N)NC(=O)[C@H](CCc1ccccc1)NC(=O)[C@@H](N)CO)C(C)C)[C@@H](C)O)C(=O)N[C@@H](CCCCN)C(=O)N[C@@H](CCCCN)C(=O)N[C@H](C(=O)N[C@@H](CO)C(=O)N[C@@H](Cc1ccccc1)C(=O)N[C@@H](CCC(N)=O)C(=O)N[C@@H](CCCNC(=N)N)C(=O)N[C@@H](C)C(=O)N[C@@H](CCCCN)C(=O)N[C@@H](CO)C(=O)O)[C@@H](C)O (H-S[hPhe]RNGVGTGMKKTSFQRAKS-OH) |
| 177 | – | – | CSCC[C@H](NC(=O)CNC(=O)[C@@H](NC(=O)CNC(=O)[C@@H](NC(=O)CNC(=O)[C@H](CC(N)=O)NC(=O)[C@H](CCCNC(=N)N)NC(=O)C[C@H](Cc1ccccc1)NC(=O)[C@@H](N)CO)C(C)C)[C@@H](C)O)C(=O)N[C@@H](CCCCN)C(=O)N[C@@H](CCCCN)C(=O)N[C@H](C(=O)N[C@@H](CO)C(=O)N[C@@H](Cc1ccccc1)C(=O)N[C@@H](CCC(N)=O)C(=O)N[C@@H](CCCNC(=N)N)C(=O)N[C@@H](C)C(=O)N[C@@H](CCCCN)C(=O)N[C@@H](CO)C(=O)O)[C@@H](C)O (H-S[β3hF]RNGVGTGMKKTSFQRAKS-OH) |
| – | 213 | 2.19 | CSCC[C@H](NC(=O)CNC(=O)[C@@H](NC(=O)CNC(=O)[C@@H](NC(=O)CNC(=O)[C@H](CC(N)=O)NC(=O)[C@H](CCCNC(=N)N)NC(=O)[C@H](Cc1ccc2ccccc2c1)NC(=O)[C@@H](N)CO)C(C)C)[C@@H](C)O)C(=O)N[C@@H](CCCCN)C(=O)N[C@@H](CCCCN)C(=O)N[C@H](C(=O)N[C@@H](CO)C(=O)N[C@@H](Cc1ccccc1)C(=O)N[C@@H](CCC(N)=O)C(=O)N[C@@H](CCCNC(=N)N)C(=O)N[C@@H](C)C(=O)N[C@@H](CCCCN)C(=O)N[C@@H](CO)C(=O)O)[C@@H](C)O [[2Nal2]hNPS] (H-S[2Nal]RNGVGTGMKKTSFQRAKS-OH) |
| 39 | – | – | H-SDRNGVGTGMKKTSFQRAKS-OH |
| 170 | – | – | H-SERNGVGTGMKKTSFQRAKS-OH |
| – | 270 | 1.1 | H-SFRNGVGTGMKKTSFQRAKS-OH [NEUROPEPTIDE S] |
| – | 288 | 132 | H-SHRNGVGTGMKKTSFQRAKS-OH |
| 103 | – | – | H-SKRNGVGTGMKKTSFQRAKS-OH |
| – | 282 | 8.32 | H-SLRNGVGTGMKKTSFQRAKS-OH |
| 49 | – | – | H-SNRNGVGTGMKKTSFQRAKS-OH |
| 54 | – | – | H-SQRNGVGTGMKKTSFQRAKS-OH |
| 114 | – | – | H-STRNGVGTGMKKTSFQRAKS-OH |
| – | 323 | 2.24 | H-SWRNGVGTGMKKTSFQRAKS-OH |
| – | 312 | 2.34 | H-SYRNGVGTGMKKTSFQRAKS-OH |
